pIC50: −log10 of the molar value. Activity calls are given as the source filed them. The calls are words filed in the database; no cut-off is given here.
Experiments:
[1] = tested on: MDA-MB-231; assay: Antiproliferative activity against estrogen receptor-deficient human MDA-MB-231 cells […] at 50 uM after 48 hrs by MTT assay; type: functional, cell-based
[2] = tested on: MCF7; assay: Antiproliferative activity against human MCF7 cells expressing estrogen receptor after 48 hrs by MTT assay; type: functional, cell-based; conditions: MCF7, 48 h
Procedure, shortened: (§1)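 Cells seeded at 1×10^4/well in DMEM with 10% FBS for 24 h at 37 °C, then exposed to compounds for 48 h. MTT (5 mg/mL) added for 4 h. Formazan dissolved in DMSO and absorbance read at 540 nm. Routine culture used DMEM with 10% FBS, 5% CO2, reduced to 2% FBS for growth inhibition.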

[3] = tested on: Ishikawa; assay: Antiproliferative activity against human Ishikawa cells expressing estrogen receptor after 48 hrs by MTT assay; type: functional, cell-based; procedure, shortened: as §1
[4] = tested on: Bone; assay: Antiosteoporotic activity in Sprague-Dawley rat [45Ca] pre-labeled bone assessed as inhibition of PTH-induced bone resorption after 96 hrs relative to control
[5] = tested on: Ishikawa; assay: Antiproliferative activity against human Ishikawa cells expressing estrogen receptor at 50 uM after 48 hrs by MTT assay; type: functional, cell-based
[6] = species on record: Rattus norvegicus; assay: Displacement of [3H]-estradiol from estrogen receptor in rat uteri after 18 hrs by scintillation counting relative to 17beta-estradiol
Procedure, shortened: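 Cytosol from uteri of immature 20–21-day-old rats, in TEA buffer pH 7.4 (10 mM Tris, 1.5 mM EDTA, 0.02% azide). Incubated in triplicate with fixed 3H-estradiol ± competitor (DMF ≤5% final) for 18 h at 4 °C. Free ligand removed with dextran-coated charcoal (15 min, 800g 10 min), then supernatant counted. RBA taken at 50% inhibition from the bound-versus-log concentration plot.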

[7] = tested on: Rattus norvegicus; assay: Antiestrogenic activity in Sprague-Dawley rat assessed as inhibition of uterine weight gain administered as po daily once for 3 days relative to 17alpha-ethynylestradiol; type: functional
Procedure, shortened: (§2)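 Immature female Sprague-Dawley rats given oral dosing once daily for 3 days on days 28–30 of age. Antiestrogenic arm co-dosed ethynylestradiol 0.02 mg/kg in 10% ethanol-water. Autopsy 24 h after last dose (day 31). Uterus excised, blotted and weighed, with vaginal opening and cornification also scored. Inhibition computed as (E − T)×100/E versus ethynylestradiol alone. Estrogenic gain expressed as percent increase over vehicle control.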

[8] = tested on: MDA-MB-231; assay: Antiproliferative activity against estrogen receptor-deficient human MDA-MB-231 cells […] after 48 hrs by MTT assay; type: functional, cell-based; conditions: MDA-MB-231, 48 h; procedure, shortened: as §1
[9] = tested on: Bone; assay: Antiosteoporotic activity in Sprague-Dawley rat [45Ca] pre-labeled bone assessed as inhibition of PTH-induced bone resorption after 96 hrs
[10] = tested on: HEK293; assay: Antiproliferative activity against human HEK293 cells at 50 uM after 48 hrs by MTT assay; type: cell-based; conditions: hek293, 48 h
[11] = tested on: Rattus norvegicus; assay: Estrogenic activity in Sprague-Dawley rat assessed as increase in uterine weight administered as po daily once for 3 days relative to control; type: functional; set-up: concentration or dose not given beside the values; procedure, shortened: as §2
[12] = tested on: Rattus norvegicus; assay: Antiimplantation activity in Sprague-Dawley albino rat at 20 mg/kg, po after 10 days; type: functional
Procedure, shortened: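 Sperm-positive adult Sprague-Dawley females (180–220 g) mated with proven-fertile males. Compounds given orally as a gum acacia suspension on days 1–5 post-coitum, 5–7 animals per group. Vehicle-only group served as control.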

[13] = tested on: MCF7; assay: Antiproliferative activity against human MCF7 cells expressing estrogen receptor at 50 uM after 48 hrs by MTT assay; type: functional, cell-based
[14] = tested on: HEK293; assay: Antiproliferative activity against human HEK293 cells after 48 hrs by MTT assay; type: cell-based; conditions: HEK293, 48 h; procedure, shortened: as §1

pIC50 [2] | pIC50 [8] | Structure (SMILES) | pIC50 [3] | Activity [5] | other results
4.60 | – | CSC(CC(=O)c1ccccc1)c1ccccc1 (centres undefined) | 4.60 | – | Activity [1]: inactive
4.62 | 4.42 | O=C(CC(Sc1ccccc1)c1ccccc1)c1ccc(O)cc1 (centres undefined) | – | inactive | –
– | 4.36 | O=C(CC(Sc1ccc([N+](=O)[O-])cc1)c1ccccc1)c1ccccc1 (centres undefined) | 4.64 | – | Activity [13]: inactive
4.60 | 4.44 | Cc1ccc(C(CC(=O)c2cccc(Cl)c2)Sc2ccccc2)cc1 (centres undefined) | 4.55 | – | –
4.52 | 4.32 | O=C(CC(Sc1ccccc1)c1ccccc1)c1ccc2ccccc2c1 (centres undefined) | 4.59 | – | –
4.54 | 4.39 | COc1ccc(C(=O)CC(Sc2ccccc2)c2ccccc2)cc1 (centres undefined) | – | inactive | –
< 4.30 | 4.57 | CN(C)CCOc1ccc(C(=O)CC(Sc2ccccc2)c2ccccc2)cc1 (centres undefined) | 4.70 | – | inhibition (INH) [4]: 13.7%; RBA [6]: 0.157%; inhibition (INH) [7]: 12%; T/C [9]: 0.863; Activity [10]: Non-toxic; Activity [11]: 174%; Activity [12]: inactive
4.54 | 4.49 | O=C(CC(Sc1ccccc1)c1ccccc1)c1cccc(Cl)c1 (centres undefined) | 4.54 | – | –
4.55 | 4.51 | O=C(CC(Sc1ccc(Cl)cc1)c1ccccc1)c1ccc(Cl)cc1 (centres undefined) | 4.62 | – | –
4.72 | 4.48 | O=C(CC(Sc1ccccc1)c1ccc(O)cc1)c1ccccc1 (centres undefined) | – | inactive | pIC50 [14]: 4.50
4.60 | 4.46 | Cc1cccc(SC(CC(=O)c2ccccc2)c2ccc(O)cc2)c1 (centres undefined) | 4.66 | – | –
4.60 | 4.42 | O=C(CC(Sc1ccccc1)c1ccccc1)c1cccc([N+](=O)[O-])c1 (centres undefined) | 4.68 | – | –

The next lines start with the molecule.

Structure (SMILES) | pIC50 [2] | pIC50 [8] | pIC50 [3] | Activity [5] | other results
Cc1ccc(SC(CC(=O)c2ccc(OCCN(C)C)cc2)c2ccccc2)cc1 (centres undefined) | < 4.30 | 4.55 | – | inactive | inhibition (INH) [4]: 15.5%; RBA [6]: 0.245%; inhibition (INH) [7]: 8%; T/C [9]: 0.845; Activity [10]: Non-toxic; Activity [11]: 76%; Activity [12]: inactive
COc1ccc(C(CC(=O)c2ccccc2)Sc2ccc(Cl)cc2)cc1 (centres undefined) | 4.60 | 4.44 | 4.66 | – | –
O=C(CC(Sc1ccc(Cl)cc1)c1ccccc1)c1ccccc1 (centres undefined) | – | – | – | inactive | Activity [1]: inactive; Activity [13]: inactive
O=C(CC(Sc1ccc(O)cc1)c1ccccc1)c1ccc(OCCN2CCCC2)cc1 (centres undefined) | 4.54 | 4.57 | 4.80 | – | inhibition (INH) [4]: 9.8%; RBA [6]: 0.67%; pIC50 [14]: 4.56; inhibition (INH) [7]: 18%; T/C [9]: 0.902; Activity [11]: 101%; Activity [12]: 60%
O=C(CC(Sc1ccc(O)cc1)c1ccccc1)c1ccc(OCCN2CCCCC2)cc1 (centres undefined) | 5.02 | 4.78 | 4.79 | – | inhibition (INH) [4]: 21.3%; RBA [6]: 5.27%; pIC50 [14]: 4.12; inhibition (INH) [7]: 34%; T/C [9]: 0.787; Activity [11]: 58%; Activity [12]: 100%
COc1ccc(C(CC(=O)c2ccccc2)SCCC(=O)O)cc1 (centres undefined) | – | 4.36 | 4.62 | – | Activity [13]: inactive
CCSC(CC(=O)c1ccc(OCCN2CCCCC2)cc1)c1ccccc1 (centres undefined) | 4.48 | 4.40 | 4.55 | – | inhibition (INH) [4]: 5.5%; RBA [6]: 0.175%; inhibition (INH) [7]: 7%; T/C [9]: 0.947; Activity [10]: Non-toxic; Activity [11]: 134%; Activity [12]: inactive
CCSC(CC(=O)c1ccc(OCCN(C)C)cc1)c1ccccc1 (centres undefined) | 4.57 | 4.42 | – | inactive | inhibition (INH) [4]: 5.6%; RBA [6]: 0.246%; pIC50 [14]: 4.48; inhibition (INH) [7]: 4%; T/C [9]: 0.944; Activity [11]: 212%; Activity [12]: inactive
O=C(CC(Sc1ccc(O)cc1)c1cccc(O)c1)c1ccc(OCCN2CCCCC2)cc1 (centres undefined) | 4.91 | 4.72 | 4.77 | – | inhibition (INH) [4]: 18.8%; RBA [6]: 4.47%; pIC50 [14]: 4.18; inhibition (INH) [7]: 31%; T/C [9]: 0.812; Activity [11]: 79%; Activity [12]: 100%
CCSC(CC(=O)c1ccc(OCCN2CCCC2)cc1)c1ccccc1 (centres undefined) | 4.57 | < 4.30 | < 4.30 | – | inhibition (INH) [4]: 3.7%; RBA [6]: 0.191%; pIC50 [14]: 4.53; inhibition (INH) [7]: 9%; T/C [9]: 0.963; Activity [11]: 152%; Activity [12]: 100%
COc1ccc(C(=O)CC(Sc2ccc(Cl)cc2)c2ccccc2)cc1 (centres undefined) | – | – | 4.66 | – | Activity [1]: inactive; Activity [13]: inactive
O=C(O)CCSC(CC(=O)c1ccccc1)c1ccccc1 (centres undefined) | – | 4.38 | 4.64 | – | Activity [13]: inactive
O=C(CC(Sc1ccc(O)cc1)c1ccc(O)cc1)c1ccc(OCCN2CCCC2)cc1 (centres undefined) | 4.60 | < 4.30 | 4.76 | – | inhibition (INH) [4]: 6.6%; RBA [6]: 5.15%; pIC50 [14]: 4.54; inhibition (INH) [7]: 24%; T/C [9]: 0.934; Activity [11]: 111%; Activity [12]: inactive
COc1ccc(C(=O)CC(Sc2ccc(C)cc2)c2ccc(OC)cc2)cc1 (centres undefined) | 4.74 | 4.55 | – | inactive | Activity [10]: Non-toxic
CCSC(CC(=O)c1ccccc1)c1ccc(O)cc1 (centres undefined) | – | – | – | inactive | Activity [1]: inactive; Activity [13]: inactive
Cc1ccc(SC(CC(=O)c2ccccc2)c2ccccc2)cc1 (centres undefined) | – | – | – | inactive | Activity [1]: inactive; Activity [13]: inactive
COc1ccc(C(CC(=O)c2ccc(Cl)cc2)Sc2ccccc2)cc1 (centres undefined) | – | – | 4.60 | – | Activity [1]: inactive; Activity [13]: inactive
CC/C(=C(\c1ccccc1)c1ccc(OCCN(C)C)cc1)c1ccccc1 [TAMOXIFEN] | 4.90 | – | 4.65 | – | RBA [6]: 2.2%; inhibition (INH) [7]: 49%; Activity [11]: 155%
CCSC(CC(=O)c1ccccc1)c1ccc(OC)cc1 (centres undefined) | 4.62 | – | – | inactive | Activity [1]: inactive
COc1ccc(C(CC(=O)c2ccccc2)Sc2ccc(C)cc2)cc1 (centres undefined) | 4.64 | 4.35 | 4.77 | – | –
O=C(c1ccc(OCCN2CCCCC2)cc1)c1c(-c2ccc(O)cc2)sc2cc(O)ccc12 [RALOXIFENE] | – | – | – | – | inhibition (INH) [4]: 38%; T/C [9]: 0.62
O=C(CC(Sc1ccc(Cl)cc1)c1ccccc1)c1ccc([N+](=O)[O-])cc1 (centres undefined) | 4.60 | 4.54 | 4.68 | – | –
CCSC(CC(=O)c1ccc(OC)cc1)c1ccc(OC)cc1 (centres undefined) | 4.57 | – | – | inactive | Activity [1]: inactive
Cc1ccc(SC(CC(=O)c2cccc(Cl)c2)c2ccc(C)cc2)cc1 (centres undefined) | 4.57 | 4.39 | – | inactive | –

Source: ChEMBL document CHEMBL1817588, “Design and synthesis of 1,3-biarylsulfanyl derivatives as new anti-breast cancer agents” (Bioorg Med Chem, 2011)
